Measured values as given in ChEMBL document CHEMBL5532703, “A new class of 7-deazaguanine agents targeting autoimmune diseases: dramatic reduction of synovial fibroblast IL-6 production from human rheumatoid arthritis patients and improved performance against murine experimental autoimmune encephalomyelitis” (RSC Med Chem, 2024).
Active and inactive are the calls of the source. The rule behind the calls is not given here.

Tests used:
Mus musculus [1] = test: Anti-inflammatory activity in complete Freund's adjuvant/MOG (35 to 55 residues)/pertussis toxin-induced experimental autoimmune encephalomyelitis C57BL/6 mouse model assessed as decrease in disease progression at 15 mg/kg,ip administration observed after 1 day; type: functional, organism-based
How it was run: (§1)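 Female C57BL/6 mice, 10–12 weeks old and about 20 g, with EAE induced by s.c. CFA/MOG plus i.p. pertussis toxin on days 0 and 2. Mice entered the study at clinical score 1.5–2, which was day 0, and were randomised. Each received 200 µL i.p. daily for 7 days of 4 mM compound (equimolar dosing) in 4% DMSO/PBS, made fresh. Vehicle controls were used, n = 4–5, with clinical scores recorded daily post treatment.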

Synovial fibroblasts [2] = test: Anti-inflammatory activity in human Synovial fibroblasts derived from rheumatoid arthritis patient assessed as reduction in TNF-alpha induced IL-6 production measured after 72 hrs by ELISA; type: functional, cell-based
How it was run: (§2)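 Synovial fibroblasts came from collagenase-digested (1 mg/mL, 4 h, 37 °C) RA patient biopsies, grown in RPMI-1640 with 10% FCS and used at passages 3–8. Cultures were stimulated with TNFα (10 ng/mL) while exposed to compound, with medium and compound renewed at 24 h. Supernatants were collected at 72 h for IL-6 ELISA, relative to a 4% DMSO/PBS vehicle control.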

Mus musculus [3] = test: Anti-inflammatory activity in complete Freund's adjuvant/MOG (35 to 55 residues)/pertussis toxin-induced experimental autoimmune encephalomyelitis C57BL/6 mouse model assessed as decrease in disease progression at 15 mg/kg,ip administration observed after 3 days; type: functional, organism-based; settings: time 3.0 day; how it was run: as §1
Mus musculus [4] = test: Anti-inflammatory activity in complete Freund's adjuvant/MOG (35 to 55 residues)/pertussis toxin-induced experimental autoimmune encephalomyelitis C57BL/6 mouse model assessed as decrease in disease progression at 15 mg/kg,ip administration observed after 7 days; type: functional, organism-based; settings: time 7.0 day; how it was run: as §1
Synovial fibroblasts [5] = test: Anti-inflammatory activity in human Synovial fibroblasts derived from rheumatoid arthritis patient assessed as reduction in TNF-alpha induced IL-6 production at 200 uM measured after 72 hrs by ELISA; type: functional, cell-based; how it was run: as §2
Mus musculus [6] = test: Anti-inflammatory activity in complete Freund's adjuvant/MOG (35 to 55 residues)/pertussis toxin-induced experimental autoimmune encephalomyelitis C57BL/6 mouse model assessed as decrease in disease progression at 16 mg/kg,ip administration observed after 2 days; type: functional, organism-based; settings: time 2.0 day; how it was run: as §1
Mus musculus [7] = test: Anti-inflammatory activity in complete Freund's adjuvant/MOG (35 to 55 residues)/pertussis toxin-induced experimental autoimmune encephalomyelitis C57BL/6 mouse model assessed as decrease in disease progression at 9 mg/kg,ip administration observed after 7 days; type: functional, organism-based; settings: time 7.0 day; how it was run: as §1
Mus musculus [8] = test: Anti-inflammatory activity in complete Freund's adjuvant/MOG (35 to 55 residues)/pertussis toxin-induced experimental autoimmune encephalomyelitis C57BL/6 mouse model assessed as decrease in disease progression at ip administration observed after 4 days; type: functional, organism-based; settings: time 4.0 day
How it was run: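 EAE in female C57BL/6 mice, induced with CFA/MOG s.c. and pertussis toxin i.p. Mice were enrolled at clinical score 1.5–2 and randomised, then dosed i.p. daily with compound diluted to 4 mM in 4% DMSO/PBS, 200 µL per mouse. This was a 4-day study, n = 5, with 4% DMSO/PBS vehicle controls. Clinical score was tracked daily after treatment started.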

Mus musculus [9] = test: Anti-inflammatory activity in complete Freund's adjuvant/MOG (35 to 55 residues)/pertussis toxin-induced experimental autoimmune encephalomyelitis C57BL/6 mouse model assessed as decrease in disease progression at 9 mg/kg,ip administration observed after 3 days; type: functional, organism-based; settings: time 3.0 day; how it was run: as §1
Mus musculus [10] = test: Anti-inflammatory activity in complete Freund's adjuvant/MOG (35 to 55 residues)/pertussis toxin-induced experimental autoimmune encephalomyelitis C57BL/6 mouse model assessed as decrease in disease progression at 16 mg/kg,ip administration observed after 1 day; type: functional, organism-based; how it was run: as §1

Compound	Activity (Synovial fibroblasts [5])	other results
Nc1nc2[nH]cc(CNCCCc3ccccc3)c2c(=O)[nH]1		Activity (Mus musculus [1]): Active; Activity (Synovial fibroblasts [2]): Dose-Dependent Effect; Activity (Mus musculus [3]): Active; Activity (Mus musculus [4]): Active
CCC(CC)(CCNCc1c[nH]c2nc(N)[nH]c(=O)c12)c1ccccc1	Active	
Nc1nc2[nH]cc(CNCCC(c3ccccc3)c3ccccc3)c2c(=O)[nH]1	Active	
Nc1nc2[nH]cc(CNCC[C@@H](O)c3ccccc3)c2c(=O)[nH]1	Active	
CC(C)(CCNCc1c[nH]c2nc(N)[nH]c(=O)c12)c1ccccc1	Active	Activity (Mus musculus [6]): Active
Nc1nc2[nH]cc(CNCCC3(c4ccccc4)SCCS3)c2c(=O)[nH]1	inactive	
Nc1nc2[nH]cc(/C=N/O)c2c(=O)[nH]1	Active	Activity (Mus musculus [7]): Active
Nc1nc2[nH]cc(CNOCCc3ccccc3)c2c(=O)[nH]1	Active	Activity (Mus musculus [8]): Active
Nc1nc2[nH]cc(/C=N/OCc3ccccc3)c2c(=O)[nH]1	Active	
Nc1nc2[nH]cc(CNCC[C@H](O)c3ccccc3)c2c(=O)[nH]1	Active	
CO/N=C/c1c[nH]c2nc(N)[nH]c(=O)c12	Active	Activity (Mus musculus [9]): Active; Activity (Mus musculus [7]): inactive
Nc1nc2[nH]cc(CNCCC(=O)c3ccccc3)c2c(=O)[nH]1	Active	Activity (Mus musculus [10]): Active
C[C@H](CCNCc1c[nH]c2nc(N)[nH]c(=O)c12)c1ccccc1	inactive	
Nc1nc2[nH]cc(CNCCNc3ccccc3)c2c(=O)[nH]1	Active	
CC(CCNCc1c[nH]c2nc(N)[nH]c(=O)c12)c1ccccc1 (stereo unspecified)	Active	
Nc1nc2[nH]cc(CNCCCc3ccsc3)c2c(=O)[nH]1	Active	
Nc1nc2[nH]cc(CNCCC3(c4ccccc4)CC3)c2c(=O)[nH]1	Active	
